In the EternaBench riboswitch data:

Tested on: MS2 coat protein
Assay: apparent Kd, MS2 coat protein; higher = weaker binding; RNA-MaP array; FMN 200 µM where present
Summary of the method: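 The apparent Kd comes from binding curves fitted cluster by cluster, filtered, and summarised as a median. Those curves followed SNAP-549-labelled MS2 coat protein from 0.7 or 1.5 nM, doubling to 3 µM, on Illumina sequencing-chip clusters where stalled E. coli RNA polymerase had transcribed the designs, without and then with constant ligand. The buffer was 100 mM Tris-HCl pH 7.5, 80 mM KCl, 4 mM MgCl2, BSA, DTT, yeast tRNA and Tween-20, and green signal was normalised to red-channel RNA signal and control-cluster median Fmax.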

[1] = designed as: ON switch for flavin mononucleotide, no ligand
[2] = ligand present: flavin mononucleotide, designed as: ON switch for flavin mononucleotide
[3] = designed as: OFF switch for flavin mononucleotide, no ligand
[4] = ligand present: flavin mononucleotide, designed as: OFF switch for flavin mononucleotide

Sequence	apparent Kd [1]	apparent Kd [2]	apparent Kd [3]	apparent Kd [4]
UGGUACUAAGGAGGAUAUGGGAAGAUACAUGAGGAUCACCCAUGUUUAAGAAUGCCGAGAGGCAACUAGAAGGCCCUAGUACCU	415 nM	21.9 nM	–	–
GGUGCGAUGUAGAAGGCAGAUCUGAUUCAGAUCUGAGGAUAUACAUGAGGAUCACCCAUGUAAACGCACCGCACGAGAGUGCAA	–	–	6.6 nM	8.12 nM
GCGCGCGCAGGAUAUACAAUUGUGUGUGGAAACGCGCGCGUACAUGAGGAUCACCCAUGUAGAAGGGUGUGUGU	–	–	445 nM	198 nM
AAAUUUAACGAAGGAUAUGGUUACAUGAGGAUCACCCAUGUGUGCCUUGUGAUCUUGUUUAAGUUCCAGAAGGUCGUAUACAUA	–	–	41.7 nM	183 nM
UGUAUGGACAGAGGAUAUACCGAUAGGAUCUACUAUCGAAGAAUCCUCACAUGAGGAUCACCCAUGUAGAAGGCUGUCCAUACU	–	–	41.3 nM	665 nM
CCUAUACAUGAGGAUCACCCAUGUCAGGAUAUAGAAAGCCGCGGAAUAGGCCGCGGCACUAGAAGGGACUGGCU	–	–	27.5 nM	40.5 nM
UUAUGUGUCGUAGGAUAUCAUUAGAUUUGUAAUUUAAUUGUAAUUUACAUAUGAGAAGGACGUAUACAUGAGGAUCACCCAUGU	–	–	25.5 nM	35.9 nM
UCGAAGAAUGCAGGAUAUACAUGAGGAUCACCCAUGUCACGGUCGGCUUCUGUAGAAGGGCACUUACCCAGGUAAAUUGCUUGG	–	–	5.39 nM	5.81 nM
CAGCGCUGUCGAGAGGAUAUGCGGUGAUGGACAUGAGGAUCACCCAUGUUAGCGACAGCAUCACGGCAGAAGGCUCUACCGCUGC	31.5 nM	21.7 nM	–	–
GCACGAGACUAAGGAUAUGGUGUACCUACAUGAAACAUGAGGAUCACCCAUGUAGUAAGUAUGAUUCAGAAGGUAGAGACGUGC	30.4 nM	18.3 nM	–	–
AAUGUACGAGGAUAUACAUAGAUACAGAUACAUGUAGACGUACAUGAGGAUCACCCAUGUAGAAGGCGUACAUA	–	–	178 nM	73.8 nM
CCCGCCAUACAGAAGGGAAACAUGAGGAUCAGCCGCGACAUGAGGAUCACCCAUGUUUACCUAUUUCAGGAUAUGUACACUCCC	470 nM	225 nM	–	–
GCAGGCUUCGAGAAGGACAUGAGGAUCACCCAUGUGCGUGUGAAGCAGCCGUGAGGCUGCAUCAUGUAGGAUAUCGGAGUCUGC	–	–	70.8 nM	573 nM
UAUAUAAUUAAGAGCUGGAAAACAACAUGAGGAUCACCCAUGUAGGAUAUCAGCACGAUAAGUGCUGAGAAGGACUACCAGCUC	–	–	14 nM	16.8 nM
GGAUAGGACAGAGGAUAUACGUGCUAGAGAUACUAGCAAAAUUUCCUCACAUGAGGAUCACCCAUGUAGAAGGCUGUCCUAUUG	–	–	15.6 nM	460 nM
AAUAUACAUGAGGAUCACCCAUGUUAGGUGGGACUAGGAUAUCAGAGUACAUUAUGAACAUGAGAAGGAGUCUCAG	66.2 nM	24.2 nM	–	–
AAUUGGAUCCAGAAGGCAUGGACGACCCGUCACAUUAACAUGAGGAUCACCCAUGUAUAAAGACAUGAGGAUAUGGAUCCUAAA	25.7 nM	7.99 nM	–	–
CUGAGCAAUGUAGGAUAUCGACUGGAUAACAGUCGAGAAGGACAUGAGGAUCACCCAUGUCAAUGAGUGAAUAAUAAAGCUCAG	–	–	20.4 nM	118 nM
GCACUGACAGGAUAUACAUGAGGAUCACCCAUGUGACCCUUAGAGUACUCGCGUACUCGUAGAAGGGUCUGUGC	–	–	36 nM	105 nM
UCACAGUGUCGUUAUCCGUAGCGAACAUGAGGAUCACCCAUGUAGGAUAUGUUAUUAAACUAAUAACAGAAGGACGUUGGUCGG	–	–	36.7 nM	220 nM
CGGAUGUCAGGAUAUCGUGCAUACAACGAAAGUUCUAUGUGCGAGAAGGGACAUGAGGAUCACCCAUGUUAACG	–	–	59.5 nM	250 nM

Sequence	apparent Kd [1]	apparent Kd [2]	apparent Kd [3]	apparent Kd [4]
AAUUGACCGCUAGGAUAUGCACAUGAGGAUCACCCAUGUAAGCGUGUAAAGUGGUAUGCCCGUGUGUAGAAGGAGCGAUGCUGA	–	–	47.6 nM	40.6 nM
AUUAAACAUGAGGAUCACCCAUGUCAACAAAGUCGAGGAUAUGGGCAAAUAAAUUAAGAACCAGAAGGCGAAUAAU	435 nM	40.5 nM	–	–
AAACUGCAUGUGAGGAUAUGCACCGGCUAAACCGGGCAGAAGGCACAUGAGGAUCACCCAUGUCAUCCUAUUGC	–	–	9.41 nM	18.4 nM
GCUAGUCAUGUCAGGAUAUGCUGUACCUUGGUACAGCAGAAGGGACAUGAGGAUCACCCAUGUGCCUAACUAGC	–	–	39 nM	416 nM
UCUUUGUGAGGAUAUCAGUAGUAAAUAAAUAAAAUUACUACUGAGAAGGCACAUGAGGAUCACCCAUGUUCCUU	–	–	12.1 nM	24.4 nM
GGAUCCAACACAGGAUAUGCUGGACUUUGUCCAGCAGAAGGGUGAAGGACAUGAGGAUCACCCAUGUGGAUCCAUAUAUUUAAU	324 nM	27.8 nM	–	–
AGUCCUGAUGUUAGGAUAUGCAACUAGCCAUUGUAGCAGAAGGAACAUGAGGAUCACCCAUGUACAAAGACCCA	–	–	30.1 nM	55.4 nM
CCCAGUUAUCUAGGAUAUUGUACAUGAGGAUCACCCAUGUAAUAAAUGAGGAUUUCGGGUGUCUACAAGAAGGAGAGGAUAGGC	–	–	28.6 nM	26.1 nM
UGUUGUAUUACAGGAUAUCUAUUGUUAUUAUUUAGAGAAGGGUAUUCACAUGAGGAUCACCCAUGUAUAUACGAGGAAGUUGUG	45.3 nM	45.5 nM	–	–
UAAAUACAUGAGGAUCACCCAUGUCAAAAGACAUGAGGAUAUGUACAGUCUUCGGUCUGUACAGAAGGCAUGAAUA	464 nM	35 nM	–	–
AAGGAUCGAGGAUAUACAUAGAUACAGAUUCAUGUAGAACUACAUGAGGAUCACCCAUGUAGAAGGCGAUCCUA	–	–	38.4 nM	291 nM
AAACAUGUCCGAGGAUAUCUGAGAUCAUUUUCAAGAGAAGGCGGACAUGAGGAUCACCCAUGUCUCUCCUCAUCGACUCCAAAU	–	–	6.32 nM	21.1 nM
GUCAGUCGAGGAUAUACGAUCGUGCUUCGGCACGUAAGAUCACAUGAGGAUCACCCAUGUAGAAGGCGACUGAC	–	–	32.5 nM	257 nM
GGAUGACAAAGUCAUCCAAAUCGAACAUGAGGAUCACCCAUGUAGGAUAUCCUACUCAAAGAGUAGGAGAAGGACAUGUGCUUU	–	–	53.1 nM	178 nM
ACGCCCUAGUAGAAGGGACAUCGGCUGGUAAGCAUCAUCUCCUUCUCACAUGAGGAUCACCCAUGUCAGGAUAUACUAGGAUGC	–	–	12.2 nM	35.1 nM
GCCUUACCGGUCAGGAUAUACAUUUGUUACUCUUUGUAGAAGGGACAUGAGGAUCACCCAUGUACAUUACAUUC	–	–	19.1 nM	19.2 nM
GGCGGCGCGGGCCACCGCAGGACCAGAAGGACAUGAGGAUCACCCAUGUGGCAGAACAGGGCGGUGUAGGAUAUGGCAGGCUCG	–	–	28.8 nM	64.3 nM
GACGCGCUCACAGGAUAUAGAUCCUCAGUGGCUCUAGAAGGGUGAACGUGCCCGAACGGGACAUGAGGAUCACCCAUGUAAUAA	34.9 nM	13.2 nM	–	–
AAAACAUGAGGAUCACCCAUGUAAAGAACGCUUAAUAGAUCUGAGGAUAUACUAGAAUUUACGUAGUAGAAGGCAGUGGGUACA	31.3 nM	25.3 nM	–	–
GAGAUGUCAGGAUAUGUGUAAAGAAUAAAACAAAUAACAACACAGAAGGGACAUGAGGAUCACCCAUGUUACUC	–	–	24.9 nM	54.6 nM
GGAAAUCAUGUAGGAUAUGCAUGGCGAAGCUACGCAGAAGGACAUGAGGAUCACCCAUGUUAUAGCUACCAAGUUAGGUGGCAA	–	–	139 nM	144 nM
